# FN deposition inh – fibronectin deposition inhibition; AH1F fibroblasts, Alexa488-fibronectin deposition fluorescence, overnight; inhibition, % at 12.6 µM; 350,000 tested, 0.086% active;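 active = mean inhibition across replicates of 30% or more, regardless of how many single replicates reach that level; inconclusive = mean under 30% yet at least half of replicates reach 30%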;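 also: positive control wells lacked labelled fibronectin entirely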
#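 Material – AH1F fibroblast monolayer, labelled fibronectin deposition · Reagent – labelled fibronectin 24 nM · Timing – 1 h adhesion, overnight exposure · Measured by – fluorescence at 485 nm excitation, 525 nm emission · Read-out – inhibition of fibronectin deposition signal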
# DENV2 CPE – inhibitors of DENV2 cytopathic effect; CPE inhibition, % at 9.99 µM; 350,000 tested, 1.7% active; DENV2-infected cells, cytopathic effect rescue, plate reader; AID 651640; in the data active = CPE inhibition above about 20%, passing the limit was not always enough; inconclusive = no clear call, values can overlap the other calls; tested in BHK-21 cells;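 also: 0% = median of neutral control wells and 100% = median of positive control wells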
# XiGFP reactiv – reactivates the inactive X chromosome in mouse fibroblasts. XiGFP mouse fibroblasts, % GFP-positive cells imaging, 3 d; cells co-treated with 5-aza-dC sensitizer; scaled so ellipticine positive control = 100%. activation, % at 7.58 µM. 360,000 tested, 0.055% active. AID 743238;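 active = mean normalized replicate activation at least 10% and every replicate at or above 10%; inconclusive = only one of the two criteria met; inactive = mean below 10% and not all replicates reach 10%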;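 also: 0% = median of on-plate neutral control wells and 100% = ellipticine 6 µM median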
#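 Material: XiGFP fibroblasts, SV40-immortalized. Buffer or medium: DMEM plus 5-aza-dC sensitizer. Compound: single concentration per compound, delivered by pin transfer. Times: 3 days compound exposure. Controls: ellipticine 6 µM.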
# SIRT5 block – inhibitors of human sirtuin-5 desuccinylase; Q9NXA8; Purified SirT5, succinyl-peptide AMC, trypsin-coupled fluorescence; inhibition, % at 15 µM; 330,000 tested, 1.1% active; AID 652115; in the data active = inhibition above about 15%; inconclusive = no clear call, values can overlap the other calls
# Target sequence (Q9NXA8 whole entry, looked up): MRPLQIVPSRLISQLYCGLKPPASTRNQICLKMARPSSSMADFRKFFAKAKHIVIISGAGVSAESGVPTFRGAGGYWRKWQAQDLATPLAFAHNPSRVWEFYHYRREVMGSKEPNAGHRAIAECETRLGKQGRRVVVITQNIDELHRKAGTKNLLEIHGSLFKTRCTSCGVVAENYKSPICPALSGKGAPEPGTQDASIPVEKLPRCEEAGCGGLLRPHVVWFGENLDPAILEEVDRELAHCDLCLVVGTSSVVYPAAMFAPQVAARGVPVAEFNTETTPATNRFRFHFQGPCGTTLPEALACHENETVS
# ARNT-TACC3 inh – disrupts binding between human ARNT and TACC3 | AlphaScreen His-ARNT PAS-B/GST-TACC3 binding, luminescence; TACC3 fragment carries E629A point mutation | inhibition, % at 9.99 µM | 390,000 tested, 0.66% active | AID 623870;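 active = mean inhibition of replicates at least 50% and at least half of replicates each reaching 50%; inconclusive = half or more replicates reach 50% but mean below 50%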;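 also: 0% = complete ARNT plus TACC3 wells and 100% = ARNT alone without TACC3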
# FGF22 binding – shifts melting point of recombinant human FGF22. activity (Tm shift, normalised), % at 9.99 µM. 340,000 tested, 1.5% active. recombinant FGF22 thermal shift, SYPRO orange fluorescence; percent of sucrose octasulfate shift, DMSO zero;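 active = mean Tm shift, scaled 0 neutral to 100 positive control, at about 1.3% or above, every replicate too, limit read from the data; inconclusive = no clear call, values can overlap the other calls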
# Target sequence (Q9HCT0 whole entry, looked up): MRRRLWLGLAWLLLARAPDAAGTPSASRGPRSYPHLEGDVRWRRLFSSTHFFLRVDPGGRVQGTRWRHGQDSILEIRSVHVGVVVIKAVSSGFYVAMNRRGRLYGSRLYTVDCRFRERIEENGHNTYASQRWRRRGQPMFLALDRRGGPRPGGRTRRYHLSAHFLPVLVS
# Numbers without * were called inactive; ? = inconclusive; nt = no result shown. Compounds with a hit are over-represented: about 3.8% of the library has one in this group of screens.
SMILES,FN deposition inh,DENV2 CPE,XiGFP reactiv,SIRT5 block,ARNT-TACC3 inh,FGF22 binding
COc1cc(C(=O)N2CCNCC2)cc(OC)c1OC,-3,-7,0,21*,-4,0
C[C@H]1CN([C@@H](C)CO)S(=O)(=O)c2ccc(-c3ccccc3)cc2O[C@H]1CN(C)CC1CC1,3,-6,0,4,5,0
CC(NC(=O)COC(=O)c1nc(Cl)ccc1Cl)c1ccccc1 (centres undefined),5,-1,0,nt,0,44*
COc1ccc(CCNC(=O)[C@H](C)NC(=O)N2CCn3c2nc2ccccc23)cc1OC,-1,7,0,30*,-6,0
COc1ccc(/C=C(\NC(=O)c2ccc(C)cc2)C(=O)NCCN2CCOCC2)cc1,-2,-1,0,nt,17,1.4*
CCC(=O)NCCc1nc2ccccc2n1CC(=O)c1ccccc1,-3,76*,0,-4,-3,0
C[C@@H]1CN([C@@H](C)CO)C(=O)c2cc(NS(=O)(=O)c3cccs3)ccc2O[C@@H](C)CCCCO[C@@H]1CN(C)S(=O)(=O)c1cn(C)cn1,nt,34*,0,-4,-4,0
CCN1C/C(=C\c2cccc([N+](=O)[O-])c2)C(=O)/C(=C/c2cccc([N+](=O)[O-])c2)C1,9,33*,4,1,1,0
Cc1nc2nc(C)c(C)nc2nc1C,-3,14,0,nt,nt,43*
Cc1ccc(-c2cnc3c(c2)C(=O)N([C@H](C)CO)C[C@@H](C)[C@@H](CN(C)C(=O)c2cccnc2)O3)cc1,nt,8,0,2,7,0
CCCN(C)C[C@@H]1Oc2cc(C#CC3(O)CCCC3)ccc2S(=O)(=O)N([C@H](C)CO)C[C@@H]1C,nt,3,1,6.2*,2,0
CC(C)(C)NC(=O)/C=C/c1ccc(C(F)(F)F)cc1,-8,nt,0,-4,-3,43*
C[C@@H]1CN([C@H](C)CO)C(=O)c2cc(NC(=O)Nc3cccc4ccccc34)ccc2O[C@@H](C)CCCCO[C@H]1CN(C)Cc1ccc(Cl)c(Cl)c1,nt,-4,0,nt,nt,0
OC[C@@H]1CC[C@@H]2O[C@H](CCc3ccc(-c4ccccc4)cc3)[C@@H](n3cc(C4CC4)nn3)C[C@@H]2O1,nt,20*,nt,7,nt,nt
CCCNC(=O)C[C@@H]1CC[C@@H]2[C@H](COc3ccc(NS(=O)(=O)CC)cc3C(=O)N2C)O1,9,3,1,8,1,0
Cc1ccc(S(=O)(=O)C=CS(=O)(=O)c2ccc(C)cc2)cc1,16,11,0,2,nt,0
CCOc1ccc(-n2c(C)c(C(C)=O)c3cc(OCC(N)=O)ccc32)cc1,3,32*,0,-1,5,0
COc1ccc(NC(=O)N(C)C[C@@H]2OCCCC[C@@H](C)Oc3ccc(NC(=O)Nc4ccccc4)cc3C(=O)N([C@H](C)CO)C[C@@H]2C)cc1,-4,39*,0,4,2,-1
FC(F)(F)c1cccnc1Oc1ccc(C2=NCCS2)cc1,-17,68*,1,-2,-8,0
Cc1noc(C)c1NC(=O)NCC[C@H]1CC[C@@H](NC(=O)c2ccccc2)[C@@H](CO)O1,nt,2,0,-4,-7,0
COCC#Cc1cnc2c(c1)C(=O)N([C@@H](C)CO)C[C@@H](C)[C@H](CN(C)Cc1ccc(F)cc1)O2,1,-7,-1,-9,0,nt
O=C(CCN1C(=O)/C(=C/c2ccc(Cl)cc2)SC1=S)Nc1cccc(C(=O)O)c1,-3,4,0,-1,-3,0
CC(C)NC(=O)N1[C@H](CO)[C@H]2c3ccccc3N(C(=O)Nc3ccc(F)cc3)C[C@H]21,nt,27*,0,-1,-7,0
CC(=O)Nc1ccc2c(c1)C(=O)N(C)[C@H]1CC[C@H](CC(=O)Nc3ccc4c(c3)CCC4)O[C@@H]1CO2,-2,nt,0,nt,nt,nt
COCC(=O)Nc1ccc2c(c1)OC[C@@H](C)N(Cc1cncnc1)C[C@@H](C)[C@H](OC)CN(C)C2=O,-4,22*,1,-1,nt,nt
SMILES,FN deposition inh,DENV2 CPE,XiGFP reactiv,SIRT5 block,ARNT-TACC3 inh,FGF22 binding
CC[n+]1ccccc1/C=C1\Sc2ccc(C)cc2N1C,-18,-1,1,0,-1,0
COc1ccc(NC(=O)Nc2ccc(CC(=O)O)cc2)cc1,1,0,0,-2,-11,43*
C[C@H](O)[C@@H]1CN2CCc3c([nH]c4ccccc34)[C@@H]2C[C@@H]1N(C)C(=S)Nc1ccc(C#N)cc1,-8,25*,0,3,nt,0
O=C(NC[C@@H]1CC[C@@H]2[C@@H](CN2C(=O)CN2CCOCC2)O1)NC1CCCCC1,nt,10,nt,2,nt,nt
COc1ccc2c3c(n(C)c2c1)[C@@H](CO)N(CC1CC1)CC31CN(C(=O)c2ccccc2)C1,nt,2,0,nt,nt,0
C[C@H]1CN([C@@H](C)CO)C(=O)c2cc(-c3ccc(C#N)cc3)cnc2O[C@@H]1CN(C)C(=O)Nc1ccc(C(F)(F)F)cc1,-6,3,0,19*,0,0
OC[C@@H]1[C@@H](c2ccccc2)C2(CN(Cc3nccs3)C2)N1CCC(F)(F)F,nt,0,0,1,nt,0
COc1ccc(C(=O)Oc2c(CN3CCOCC3)cc(Cl)c3cccnc23)cc1,nt,nt,nt,nt,65*,nt
CC(C)C[C@@H](CN1CCC[C@@H]1CN1C(=S)NC[C@@H]1Cc1ccc(O)cc1)N1C[C@H](Cc2ccc(O)cc2)N(CC2CCCCC2)C1=S,1,28*,0,-1,nt,0
CC(Nc1ccccc1N1CCCCC1)C(=O)N1CCc2ccccc21 (centres undefined),1,12,0,-4,6,43*
O=C(O)Cc1sc(Nc2ccc(Cl)cc2)nc1-c1cccs1,nt,-2,0,-1,nt,1.4*
CO[C@H]1CN(C)C(=O)c2cc(NC(=O)C3CCCC3)ccc2OC[C@H](C)NC[C@@H]1C,4,9,0,-3,-14,0
CCN(CC)S(=O)(=O)c1ccc(NC(=O)COC(=O)CNC(=O)C2CCCCC2)cc1,-4,63*,0,-2,0,0
C[C@H](CO)N1C[C@H](C)[C@@H](CN(C)Cc2ccccc2)Oc2cc(C3=CCCCC3)ccc2S1(=O)=O,3,nt,0,nt,nt,nt
C[C@H]1CCCCO[C@H](CN(C)Cc2ccccc2)[C@@H](C)CN([C@@H](C)CO)C(=O)c2cc(NS(=O)(=O)c3ccc(Cl)cc3)ccc2O1,4,-9,0,2,1,nt
Cc1nc2ccc(NC(=S)NCCCO)cc2nc1C,-2,nt,0,-2,11,0
CCCNC(=O)N1CC2(C1)[C@H](c1ccccc1)[C@H](CO)N2Cc1cccc(F)c1,nt,-6,0,24*,nt,0
